This is an account of results in ChEMBL document CHEMBL1123278, “Synthesis and dopaminergic activity of trans-6-methyl-7a,8,9,10,11,11a-hexahydro-7H-pyrrolo[3,2,1-gh]- 4,7-phenanthroline and trans-1,2,3,4,4a,5,6,10b-octahydro-4,7-phenanthroline derivatives” (J Med Chem, 1986).

The subject of series [1] is Rattus norvegicus. In words: Compound was tested for inhibiting prolactin release at the 0.456 mg/kg dose levels. The format is functional. The gist of the method:
(§1)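 Adult male Wistar rats (250–300 g) were caged singly with food and water ad libitum. Each rat got reserpine pretreatment, 2.5 mg/rat ip (2.5 mg/mL), 18 h before the drug. Drugs were dissolved in distilled water at 1 mL/kg ip; saline controls were run. Serum (100 µL, duplicate) was assayed by NIADDK prolactin RIA, expressed as ng RP3/mL. Results were given as % inhibition versus controls, mean ± standard error, 5–10 rats/group.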

For series [2], the system named is Rattus norvegicus. In words: Compound was tested for inhibiting prolactin release at the 4.56 mg/kg dose levels 1 hr after ip administration. The format is functional. The conditions noted are these: route intraperitoneal. The method, boiled down:
(§2)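 Time course in reserpine-pretreated male Wistar rats (250–300 g), given reserpine 2.5 mg/rat ip 18 h before dosing. The drug was given ip in distilled water (1 mL/kg), and rats were killed 1, 3 or 6 h later, with saline controls at each time. Serum prolactin was measured by duplicate NIADDK RIA (ng RP3/mL) and reported as % inhibition versus controls, mean ± standard error, 6–10 rats/group.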

In series [3] the test system is Rattus norvegicus. In words: Compound was tested for inhibiting prolactin release at the 0.0456 mg/kg dose levels. The series is classed as functional. The gist of the method:
as §1

Series [4] in a line: Compound was evaluated for its acute toxicity in rat. The format is organism-based. The conditions noted are these: in vivo. The method, boiled down:
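Male Wistar rats (200–250 g), 50 per substance, given single ip doses at five dose levels with 10 rats per dose. Deaths were followed for up to 14 days. LD50 was estimated by the Weil method, with 95% confidence limits.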

In series [5] the test system is Rattus norvegicus. In words: Compound was tested for inhibiting prolactin release at the 4.56 mg/kg dose levels 6 hr after ip administration. The format is functional. The following applies: route intraperitoneal. The method, boiled down:
as §2

Series [6] relates to Rattus norvegicus. In words: Dopaminergic activity, ability to lower serum prolactin levels 1 hr after intraperitoneal administration of compound (4.56 mg/kg). The format is functional, organism-based. The method, boiled down: as §2
In series [7] the test system is Rattus norvegicus. Put plainly: Dopaminergic activity, ability to lower serum prolactin levels after intraperitoneal administration of compound (0.0456 mg/k). The format is functional, organism-based. The method, boiled down:
as §1

For series [8], the system named is Rattus norvegicus. In words: Dopaminergic activity, ability to lower serum prolactin levels after intraperitoneal administration of compound (0.456 mg/kg). The series is classed as functional, organism-based. The gist of the method:
as §1

In series [9] the test system is Rattus norvegicus. Put plainly: Compound at the 4.56 mg/kg dose levels was evaluated for its ability to lower serum prolactin levels 6 hr after intraperitoneal administration. The series is classed as functional, organism-based. On the set-up: dose 4.56 mg/kg. The gist of the method:
as §2

In series [10] the test system is Rattus norvegicus. Put plainly: Compound was tested for inhibiting prolactin release at the 4.56 mg/kg dose levels 3h after ip administration. The format is functional. The conditions noted are these: route intraperitoneal. The gist of the method: as §2
For series [11], the system named is Rattus norvegicus. Put plainly: Compound at the 4.56 mg/kg dose levels was evaluated for its ability to lower serum prolactin levels 3h after intraperitoneal administration. The series is classed as functional, organism-based. Details: dose 4.56 mg/kg. The gist of the method: as §2
The test system of series [12] is Rattus norvegicus. Put plainly: Dopaminergic activity, ability to lower serum prolactin levels after intraperitoneal administration of compound (0.001 mg/kg) in rats. The format is functional, organism-based. The method, boiled down:
as §1

Series [13] deals with Rattus norvegicus. Put plainly: Compound was tested for the percent prolactin inhibiting activity at the 0.1 mg/kg dose levels. The format is functional. The gist of the method:
(§3)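 Adult male Wistar rats (250-300 g), individually caged, food and water ad libitum, pretreated ip with reserpine 2.5 mg/rat 18 h before dosing to keep prolactin high. Single ip dose in distilled water (1 mL per kg); controls received isotonic saline. Serum prolactin measured by radioimmunoassay in duplicate, 100 μL serum, as ng rat prolactin RP3/mL; % inhibition versus saline controls.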

Series [14] relates to Rattus norvegicus. Put plainly: Dopaminergic activity, ability to lower serum prolactin levels after intraperitoneal administration of compound (0.1 mg/kg) in rats. The format is functional, organism-based. The method, boiled down: as §1
Series [15] has as its system Rattus norvegicus. In words: Compound was tested for the percent prolactin inhibiting activity at the 0.01 mg/kg dose levels. The format is functional. The method, boiled down:
as §3

The subject of series [16] is Rattus norvegicus. Put plainly: Compound was tested for the percent prolactin inhibiting activity at the 0.001 mg/kg dose levels. The format is functional. The method, boiled down: as §3
Series [17] has as its system Rattus norvegicus. In words: Dopaminergic activity, ability to lower serum prolactin levels after intraperitoneal administration of compound (0.01 mg/kg) in rats. The series is classed as functional, organism-based. The method, boiled down: as §1
Series [18] relates to Rattus norvegicus. Put plainly: Dopaminergic activity, ability to lower serum prolactin levels after intraperitoneal administration of compound (34.7 mg/kg). The format is functional, organism-based. The method, boiled down: as §1
Series [19] relates to Rattus norvegicus. In words: Dopaminergic activity, ability to lower serum prolactin levels after intraperitoneal administration of compound (8.33 mg/kg). The format is functional, organism-based. The gist of the method:
as §1

The subject of series [20] is Rattus norvegicus. In words: Compound was tested for inhibiting prolactin release at the 4.165 mg/kg dose levels. The series is classed as functional. The method, boiled down:
as §1

The subject of series [21] is Rattus norvegicus. Put plainly: Compound was tested for inhibiting prolactin release at 0.833 mg/kg dose levels. The format is functional. The method, boiled down: as §1
In series [22] the test system is Rattus norvegicus. Put plainly: Dopaminergic activity, ability to lower serum prolactin levels after intraperitoneal administration of compound (0.833 mg/kg). The series is classed as functional, organism-based. The gist of the method: as §1
Series [23] has as its system Rattus norvegicus. Put plainly: Dopaminergic activity, ability to lower serum prolactin levels after intraperitoneal administration of compound (4.165 mg/kg). The series is classed as functional, organism-based. The method, boiled down:
as §1

Series [24] concerns Rattus norvegicus. In words: Compound was tested for inhibiting prolactin release at the 8.33 mg/kg dose levels. The format is functional. The method, boiled down:
as §1

The test system of series [25] is Rattus norvegicus. Put plainly: Dopaminergic activity, ability to lower serum prolactin levels after intraperitoneal administration of compound (11.2 mg/kg) in rats. The format is functional, organism-based. The gist of the method: as §1
The subject of series [26] is Rattus norvegicus. In words: Dopaminergic activity, ability to lower serum prolactin levels after intraperitoneal administration of compound (50.0 mg/kg). The format is functional, organism-based. The gist of the method: as §1
Series [27] deals with Rattus norvegicus. In words: Compound was tested for inhibiting prolactin release at the 50.0 mg/kg dose levels. The format is functional. The method, boiled down: as §1
Series [28] has as its system Rattus norvegicus. In words: Compound was tested for inhibiting prolactin release at the 103.3 mg/kg dose levels. The series is classed as functional. The method, boiled down:
as §1

The test system of series [29] is Rattus norvegicus. In words: Dopaminergic activity, ability to lower serum prolactin levels after intraperitoneal administration of compound (103.3 mg/kg). The series is classed as functional, organism-based. The method, boiled down: as §1

For orientation: inhibition in vivo means the relative decrease from the control value, in per cent. A lower inhibition in vivo goes with a response near the control. What is called LD50 is the dose at which mortality reaches 50%. High values mean lower toxicity, low ones greater toxicity. Molecule `CCCN1CCC[C@@H]2c3cccnc3CC[C@H]21` showed an inhibition in vivo at 0.456 mg/kg in the series with Rattus norvegicus [1] of 47.3%. Moreover, the inhibition in vivo at 4.56 mg/kg in the series with Rattus norvegicus [2] was found to be 85%; with Rattus norvegicus [5], 41.8%; in the series on Rattus norvegicus [10], 70%. Besides, the inhibition in vivo at 0.0456 mg/kg in the series with Rattus norvegicus [3] is 27.5%. The 50% lethal dose (LD50) in series [4] came to 183 mg/kg. The Level worked out at 2.5 ng/mL in the series with Rattus norvegicus [6]; 12.1 ng/mL in the series on Rattus norvegicus [7]; 8.8 ng/mL with Rattus norvegicus [8]; 9.6 ng/mL with Rattus norvegicus [9]; 4.6 ng/mL in the series on Rattus norvegicus [11].

In the case of `CC(C)C[C@H]1C(=O)N2CCC[C@H]2[C@]2(O)O[C@](NC(=O)[C@@H]3C=C4c5cccc6[nH]c(Br)c(c56)C[C@H]4N(C)C3)(C(C)C)C(=O)N12` [BROMOCRIPTINE], the Level with Rattus norvegicus [12] was determined as 12.7 ng/mL; with Rattus norvegicus [14], 1.6 ng/mL; with Rattus norvegicus [17], 6.6 ng/mL. In the series on Rattus norvegicus [13], this molecule gave an inhibition in vivo at 0.1 mg/kg of 90.4%. In the series with Rattus norvegicus [15], this molecule showed an inhibition in vivo at 0.01 mg/kg of 60.4%. In addition, the inhibition in vivo at 0.001 mg/kg in the series with Rattus norvegicus [16] was 23.9%.

As to `CCCN1CCC[C@H]2c3cccnc3CC[C@H]21`, the 50% lethal dose (LD50) in [4] stood at 139 mg/kg. This molecule yielded a Level with Rattus norvegicus [18] of 19.3 ng/mL.

`CCN1CCC[C@@H]2c3cccn4cc(C)c(c34)C[C@H]21` yielded a 50% lethal dose (LD50) in [4] of 228 mg/kg. Moreover, the Level in the series with Rattus norvegicus [19] is 3.3 ng/mL; in the series with Rattus norvegicus [22], 10.9 ng/mL; in the series on Rattus norvegicus [23], 4.7 ng/mL. The molecule further registered an inhibition in vivo at 4.165 mg/kg with Rattus norvegicus [20] of 71.3%. In addition, the inhibition in vivo at 0.833 mg/kg with Rattus norvegicus [21] was found to be 34.7%. The molecule further gave an inhibition in vivo at 8.33 mg/kg with Rattus norvegicus [24] of 80.2%.

`Cc1cn2cccc3c2c1C[C@@H]1[C@@H]3CCCN1C` showed an LD50 in [4] of 45 mg/kg. In the series on Rattus norvegicus [25], this molecule came in with a Level of 18.9 ng/mL.

In turn, `CN1CCC[C@H]2c3cccnc3CC[C@H]21` registered a median lethal dose (LD50) in series [4] of 200 mg/kg. For the same molecule, in the series on Rattus norvegicus [26], the Level is 14.3 ng/mL. The molecule further came in with an inhibition in vivo at 50 mg/kg in the series on Rattus norvegicus [27] of 14.3%.

On to `CCCN1CCC[C@@H]2c3cccn4cc(C)c(c34)C[C@H]21`, for which the LD50 in [4] came out at 413 mg/kg. The same molecule yielded an inhibition in vivo at 103.3 mg/kg in the series on Rattus norvegicus [28] of 38.9%. The Level with Rattus norvegicus [29] is 10.2 ng/mL.
